The target of one series is T1, rat M4 receptor (Rattus norvegicus, UniProt P08485).
T1 sequence (P08485 1-478): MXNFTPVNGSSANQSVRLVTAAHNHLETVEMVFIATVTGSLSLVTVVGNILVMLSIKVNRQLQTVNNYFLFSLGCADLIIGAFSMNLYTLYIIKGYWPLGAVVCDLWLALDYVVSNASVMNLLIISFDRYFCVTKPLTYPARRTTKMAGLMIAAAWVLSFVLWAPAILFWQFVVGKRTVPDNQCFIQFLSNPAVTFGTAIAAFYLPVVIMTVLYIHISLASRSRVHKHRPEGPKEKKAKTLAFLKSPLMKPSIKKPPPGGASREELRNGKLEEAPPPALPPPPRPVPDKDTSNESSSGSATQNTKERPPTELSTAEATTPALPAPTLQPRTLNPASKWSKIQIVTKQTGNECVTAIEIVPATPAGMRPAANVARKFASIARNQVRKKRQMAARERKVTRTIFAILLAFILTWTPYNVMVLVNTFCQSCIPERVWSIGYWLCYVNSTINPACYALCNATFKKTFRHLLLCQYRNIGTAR
The class given is cell-based.

In series [1] the test system is wild-type mice. Kind of series: MK-801-induced hyperlocomotion in wild-type mice. The format is in vivo, mouse. As to conditions: IP. The gist of the method: (§1)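 Wild-type and M4 KO mice were habituated 90 min in a photobeam open field. They then received vehicle (10% Tween 80 IP), followed 30 min later by saline or MK-801 IP, and activity was recorded for 120 min. Distance traveled was binned per 5 min. Totals covered t = 120 to 240 min and were analyzed by ANOVA with Bonferroni post hoc tests.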

For series [2], the system named is M4 KO mice. Kind of series: MK-801-induced hyperlocomotion in M4 KO mice. The settings on record: IP, lowest significant dose. The format is in vivo, mouse. In outline:
as §1

Series [3] relates to wild-type mice. In words: Touchscreen pairwise visual discrimination task, wild-type mice. The format is in vivo, mouse. In outline: (§2)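 Mice aged 8–11 weeks were held at ~85% free-feeding weight, with water freely available. They were trained on touchscreen nosepoke discrimination (60 trials or 60 min) to ≥85% accuracy on 3 consecutive days. Next day: vehicle (10% Tween 80 IP) or test compound (3–30 mg/kg IP) 60 min pre-test, then saline or MK-801 (0.1–0.3 mg/kg IP) 30 min later. Mice were retested drug-free 24 h later. Analysis: ANOVA with Bonferroni tests.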

The subject of series [4] is M4 KO mice. In words: Touchscreen pairwise visual discrimination task, M4 KO mice. The format is in vivo, mouse. The settings on record: M4 KO. In outline:
as §2

Series [5] concerns wild-type mice. In words: Contextual fear conditioning, four-shock, MK-801-induced deficit. The class given is in vivo, mouse. As to conditions: MK-801 0.1–0.3 mg/kg prior to the four-shock conditioning trial. In outline: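 Subjects were wild-type and M4 KO mice, 8–11 weeks old, handled for 3 days and saline-injected 1 day before conditioning. Vehicle (10% Tween 80 in water, IP) or test compound (3–10 mg/kg IP) was given 30 min before saline or MK-801 (0.1–0.3 mg/kg IP). Mice entered the chamber 30 min later for a four-shock conditioning trial. Percent freezing was scored 24 h later, drug-free.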

Series [6] concerns wild-type mice. In words: Modified Irwin neurological test battery. The class given is in vivo, mouse. As to conditions: 1 mg/kg.
The mark [7] stands for this setting: potentiation of an EC20 concentration of ACh, CHO cells.

Molecules are shown by their SMILES. Structures can show the parent of a compound that is named as a salt. Marks after values point to notes of the source that are not given here.

A word on the EC50: it is the concentration at which the effect is half-maximal. In general, pEC50 refers to the EC50 on a negative log10 scale, so that one unit is a factor of ten. As to `COc1nc2sc(C(=O)NC3CC3)c(N)c2c(C)c1Cl` [LY2033298], the “%AChmax” value at rat M4 receptor (maximum response as % of the Emax of ACh) came out at 67%. At rat M4 receptor (setting [7]), the 50% effective concentration (EC50) stood at 646 nM and the pEC50 is 6.19 ± 0.03.
On to `C[C@]12N[C@H](Cc3ccccc31)c1ccccc12` [MK-801, (5S,10R)-(+)-5-methyl-10,11-dihydro-5H-dibenzo[a,d]cyclohepten-5,10-imine maleate, reference compound], for which the “dose with significant effect on locomotor activity” value in the series with wild-type mice [1] is given as 3 mg/kg; in the series with M4 KO mice [2], 0.18 mg/kg. For the same compound, the “response accuracy on the test day” value with wild-type mice [3] (0.3 mg/kg MK-801 (vehicle group 92%)) is given as 63%; with M4 KO mice [4] (MK-801 alone (vehicle 91%)), 73%. The results for the “correct reward collection latency” value in the series on wild-type mice [3] (vehicle + MK-801 0.10 mg/kg IP), in the series on wild-type mice [3] (vehicle + MK-801 0.30 mg/kg IP) and with M4 KO mice [4] (vehicle + MK-801 0.30 mg/kg IP) were 1.32 ± 0.15 s, 5.58 ± 2.58 s and 1.54 ± 0.15 s, respectively. The values for the correct touch latency in the series with wild-type mice [3] (vehicle + MK-801 0.10 mg/kg IP), in the series with wild-type mice [3] (vehicle + MK-801 0.30 mg/kg IP) and with M4 KO mice [4] (vehicle + MK-801 0.30 mg/kg IP) were 2.95 ± 0.57 s, 8.65 ± 1.99 s and 8.76 ± 2.19 s, respectively. Also, the entries for the “time to complete 60 trials” value in the series on wild-type mice [3] (vehicle + MK-801 0.10 mg/kg IP), with wild-type mice [3] (vehicle + MK-801 0.30 mg/kg IP) and with M4 KO mice [4] (vehicle + MK-801 0.30 mg/kg IP) were 1004 ± 124.3 s, 1118 ± 139.2 s and 1264 ± 280.5 ^f s, respectively. In the series on wild-type mice [5], the “acquisition of contextual fear conditioning (percent freezing)” value is given as “dose-dependently impaired”.
On to `O=C1CCCN1CC#CCN1CCCC1` [oxotremorine, oxotremorine sesquifumarate, reference compound], for which the “autonomic function and somatomotor deficits” value with wild-type mice [6] was “induced time-dependent changes in autonomic function”.
